Many of the other results were omitted from the sample, so hits are more common in it than they were.
IDH1 mut inh – IDH1 R132H (human) inhibition | O75874 | IDH1 R132H reductase, diaphorase/resazurin fluorescence, 60 min | inhibition, % at 10 µM | 0.18% of 70,000 active; in the data active = inhibition above about 34%; inconclusive = no clear call, values can overlap the other calls; inactive = below about 11%;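 also: 0% = DMSO and 100% = no enzyme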
GASC1 inh – inhibitors of human demethylase GASC-1 KDM4C; AID 720574; Q9H3R0; GST-KDM4C 2-372, H3K9me3 peptide, LANCE TR-FRET; inhibition, % at 12.5 µM; 0.15% of 96,000 active;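 active = mean replicate inhibition above about 25%, with at least 55% of replicates also reaching it, limit read from the data, passing the limit was not always enough; inconclusive = only one of those two conditions met; inactive = neither condition met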
Target sequence (Q9H3R0 2-372 limits assumed): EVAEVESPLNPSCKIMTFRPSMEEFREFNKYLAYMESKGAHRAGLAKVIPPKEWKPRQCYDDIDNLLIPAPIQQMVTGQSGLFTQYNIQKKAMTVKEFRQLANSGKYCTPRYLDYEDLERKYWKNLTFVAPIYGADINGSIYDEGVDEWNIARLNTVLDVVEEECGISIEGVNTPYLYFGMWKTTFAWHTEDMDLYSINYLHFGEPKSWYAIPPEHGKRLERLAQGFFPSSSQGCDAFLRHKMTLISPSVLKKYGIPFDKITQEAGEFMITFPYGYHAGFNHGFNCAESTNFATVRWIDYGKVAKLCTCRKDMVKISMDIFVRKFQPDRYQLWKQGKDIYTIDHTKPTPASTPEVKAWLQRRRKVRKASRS
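Test system: N-terminal GST-fused human GASC-1 (KDM4C) fragment, residues 2-372; quantity: GASC-1 enzyme at 10 nM final in reaction; dosing: single dose; schedule: 30 min demethylation and 1 h detection at room temperature; signal: LANCE TR-FRET, excitation 340 nm, emissions 618 and 671 nm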
Tcruzi prolif – inhibitors of T. cruzi proliferation. AID 624255. inhibition, % at 8.34 µM. T. cruzi beta-gal in NIH3T3, GalScreen luminescence, 90 h. 5.9% of 77,000 active;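 active = mean inhibition above about 93%, with at least 55% of replicates each passing it, limit read from the data, passing the limit was not always enough; inconclusive = only one of those two conditions holds; inactive = neither condition holds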
An asterisk follows results filed as active; ? = inconclusive; nt = not tested or not shown.

SMILES	IDH1 mut inh	GASC1 inh	Tcruzi prolif
COc1ccc(NC(=O)Nc2ccc3c(c2)C(=O)N([C@H](C)CO)C[C@H](C)[C@@H](CN(C)Cc2ccc4c(c2)OCO4)O3)cc1	3.5	-0.4	10.1
O=C(c1cnccn1)N1CC[C@@H]2[C@H](CO)Nc3ccc(-c4ccccc4F)cc3[C@@H]21	nt	-0.4	97.2
C[C@H]1CN([C@@H](C)CO)C(=O)CCCn2nncc2CO[C@H]1CN(C)CC1CCCC1	1.6	0.0	-19.3
C[C@H]1CN([C@@H](C)CO)C(=O)c2cc(-c3ccc(F)cc3)cnc2O[C@@H]1CN(C)Cc1ccc(F)cc1	-1.1	0.6	31.6
O=C(C1CCCC1)N1C[C@@H]2N[C@H](C1)C2c1ccc(-c2cccc(F)c2)cc1 (some centres undefined)	nt	-4.6	nt
C[C@@H]1CN([C@@H](C)CO)S(=O)(=O)c2ccc(/C=C/c3ccccc3)cc2O[C@@H]1CN(C)C(=O)c1ccccc1	-7.5	-0.9	127.1*
C[C@@H]1CN([C@@H](C)CO)C(=O)c2cccc(NS(=O)(=O)c3cn(C)cn3)c2O[C@H]1CN(C)Cc1ccc2c(c1)OCO2	2.9	0.7	-121.6
COc1cccc(C#Cc2ccc3c(c2)O[C@H](CN(C)C(=O)c2ccccn2)[C@H](C)CN([C@@H](C)CO)S3(=O)=O)c1	nt	0.6	115.8*
CCCN1[C@H](C(=O)N[C@@H](C)c2ccccc2)[C@@H](CO)[C@@H]2Cn3c(cccc3=O)[C@@H]21	nt	38.3*	nt
CCC(=O)N(C)C[C@@H]1Oc2cc(C#Cc3ccccc3)ccc2S(=O)(=O)N([C@@H](C)CO)C[C@@H]1C	11.2	33.9*	nt
C[C@H](CO)N1C[C@H](C)[C@H](CN(C)Cc2ccccc2)OCc2ccccc2-c2ccccc2C1=O	-1.8	-0.7	31.5
C[C@@H]1CN([C@H](C)CO)C(=O)c2cc(NC(=O)Nc3cccc4ccccc34)ccc2O[C@@H](C)CCCCO[C@@H]1CN(C)C(=O)C1CCCCC1	nt	-1.0	105.4
CC(=O)NC[C@@H]1[C@@H](c2ccc(C3=CCCCC3)cc2)[C@H](CO)N1C(=O)NC(C)C	nt	4.1	6.8
CO[C@H]1CN(C)C(=O)c2ccc(NS(=O)(=O)c3cccc(Cl)c3)cc2OC[C@@H](C)NC[C@H]1C	72.2*	43.2*	72.6
CO[C@H]1CN(C)C(=O)c2cc(NC(=O)c3ccccc3)ccc2OC[C@@H](C)N(C(C)=O)C[C@@H]1C	87.5*	nt	-65.4
COC(=O)C[C@@H]1C[C@@H]2c3cc(NC(=O)Nc4ccccc4F)ccc3O[C@@H]2[C@@H](CO)O1	81.5*	41.0*	60.2
CCCNC(=O)C[C@H]1C[C@H]2c3cc(N(C)C)ccc3O[C@H]2[C@H](CO)O1	nt	49.0*	nt
C[C@@H]1CN([C@@H](C)CO)C(=O)c2cc(NS(=O)(=O)c3ccccc3)ccc2O[C@@H]1CN(C)Cc1ccc(Oc2ccccc2)cc1	0.8	-0.8	86.3
C[C@@H]1CN([C@H](C)CO)C(=O)Cc2cc(NC(=O)Nc3ccc(C(F)(F)F)cc3)ccc2O[C@H]1CN(C)Cc1ccc(Oc2ccccc2)cc1	1.1	-0.9	47.9
COc1ccc(S(=O)(=O)Nc2ccc3c(c2)[C@H]2C[C@@H](CC(=O)NCC4CC4)O[C@H](CO)[C@H]2O3)cc1	74.0*	43.5*	20.6
C[C@@H]1CN([C@@H](C)CO)C(=O)c2cc(NS(=O)(=O)c3ccc(F)cc3)ccc2O[C@@H](C)CCCCO[C@H]1CN(C)C(=O)CCCN(C)C	7.2	1.6	nt
CCC(=O)N1CCC2(CC1)CN(Cc1cccc(F)c1)[C@H](CO)c1c2c2ccc(OC)cc2n1C	nt	-1.9	nt
CCCNC(=O)C[C@H]1C[C@@H]2c3cc(N(C)C)ccc3O[C@@H]2[C@@H](CO)O1	-9.7	31.4*	35.0
COc1ccc(CN(C)C[C@@H]2Oc3ccc(NC(=O)C4CCCCC4)cc3CC(=O)N([C@@H](C)CO)C[C@H]2C)cc1	106.1*	84.7*	55.2
CO[C@@H]1CN(C)C(=O)c2ccc(NC(=O)NC(C)C)cc2OC[C@H](C)N(C(=O)CC2CC2)C[C@@H]1C	6.8	51.2*	-39.2
SMILES	IDH1 mut inh	GASC1 inh	Tcruzi prolif
O=C(Nc1ccc2c(c1)OCCO2)c1ccc(CNS(=O)(=O)c2cccc(C(F)(F)F)c2)cc1	0.6	nt	nt
O=S(=O)(c1ccccc1)N1C[C@H]2[C@@H](c3ccccc31)[C@@H](CO)N2Cc1ccc(F)cc1	nt	-0.6	84.0
COc1ccc(CN(C)C[C@@H]2OCCCC[C@H](C)Oc3ccc(NC(=O)Nc4ccccc4)cc3C(=O)N([C@@H](C)CO)C[C@@H]2C)cc1	nt	-2.6	106.4
C[C@@H]1CN([C@@H](C)CO)C(=O)Cc2cc(NC(=O)NC3CCCCC3)ccc2O[C@H]1CN(C)Cc1ccncc1	46.6*	-0.4	49.2
C[C@@H]1CN([C@@H](C)CO)C(=O)c2cc(C#Cc3cccnc3)cnc2O[C@H]1CN(C)S(=O)(=O)c1ccccc1F	-7.1	-4.3	50.8
C/C=C/c1ccc2c(c1)O[C@@H](CN(C)C(=O)Cc1cccnc1)[C@H](C)CN([C@@H](C)CO)S2(=O)=O	45.8*	5.7	nt
CCCNC(=O)Nc1ccc2c(c1)OC[C@H](C)N(C(=O)C1CCOCC1)C[C@H](C)[C@H](OC)CN(C)C2=O	1.9	35.1*	49.1
Cc1ccc(S(=O)(=O)Nc2ccc3c(c2)CC(=O)N([C@@H](C)CO)C[C@@H](C)[C@@H](CN(C)C(=O)Nc2ccccc2)O3)cc1	nt	-3.5	31.9
COCC(=O)N1CC2(CN(Cc3ccccc3)C2)c2c([nH]c3cc(OC)ccc23)[C@@H]1CO	nt	-0.1	nt
COc1ccc(S(=O)(=O)N(C)C[C@H]2OCCCC[C@@H](C)Oc3ccc(NC(=O)Nc4c(C)noc4C)cc3C(=O)N([C@@H](C)CO)C[C@H]2C)cc1	nt	1.0	33.4
COc1ccc(-c2ccc3c(c2)[C@H]2[C@H](CCN2C(=O)C2CCCC2)[C@H](CO)N3C)cc1	nt	6.6	nt
C[C@H](CO)N1C[C@H](C)[C@H](CN(C)C(=O)Nc2ccccc2)OCCCC[C@H](C)Oc2ccc(NC(=O)Nc3ccc(F)cc3)cc2C1=O	1.2	0.4	82.7
CO[C@H](CN(C)Cc1ccc(-c2ccccn2)cc1)[C@H](C)CN(C(=O)Nc1ccc(F)cc1)[C@@H](C)CO	-0.2	2.8	93.9
COc1ccc(S(=O)(=O)Nc2ccc3c(c2)C(=O)N([C@@H](C)CO)C[C@@H](C)[C@@H](CN(C)Cc2ccncc2)O3)cc1	5.8	-1.6	nt
COc1ccc(CN(C)C[C@@H]2Oc3ccc(NS(=O)(=O)c4ccccc4)cc3CC(=O)N([C@H](C)CO)C[C@@H]2C)cc1	-0.1	1.4	7.9
O=C(c1ccc(F)cc1)N1CCCCN2[C@@H](CO)[C@@H](c3ccc(-c4ccc(F)cc4)cc3)[C@@H]2C1	nt	nt	51.0
COc1cccc(C#Cc2ccc3c(c2)O[C@@H](CN(C)C(=O)c2ccccn2)[C@H](C)CN([C@H](C)CO)S3(=O)=O)c1	nt	0.8	119.2*
COc1ccccc1-c1ccc([C@@H]2[C@@H](C#N)N(C(=O)c3cccc(F)c3)[C@@H]2CO)cc1	nt	-1.9	68.0
COCC#Cc1cnc2c(c1)C(=O)N([C@@H](C)CO)C[C@@H](C)[C@H](CN(C)Cc1ccccc1)O2	1.0	nt	-17.2
CNC(=O)C[C@H]1CC[C@H]2[C@@H](COC[C@@H](O)CN2Cc2ccc(C(F)(F)F)cc2)O1	nt	1.9	nt
CCOC(=O)c1c(NC(=O)c2ccc(Cl)c(S(=O)(=O)N3CCOCC3)c2)sc2c1CCCC2	0.2	nt	nt

Source: PubChem
